Test results: PMC11843339 (ACS Bio & Med Chem Au, 2024)
Read-outs that look alike come from different tables or passages of the source.

Experiments:
143B = assay: MTT cytotoxicity assay, 143B cells; type: cell-based, human; conditions: 72 h, read-out: cytotoxic activity IC50
Procedure, shortened: (§1)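 Human osteosarcoma cells (from ATCC) were seeded at 5 × 10^3 per well and left to attach overnight at 37 °C, 5% CO2. They were then exposed to test compound for 72 h. Medium was replaced with 0.5 mg/mL MTT in culture medium for 2 h at 37 °C, and formazan was dissolved in DMSO. OD was read at 570 nm, survival was calculated as % of untreated control OD, and runs were done in triplicate.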

[1] = tested on: osteosarcoma cancer cell lines (MNNG/HOS, U2OS, 143B, SaOS-2); assay: MTT cytotoxicity, summary over osteosarcoma cell lines; type: cell-based, human; conditions: for IC50: Homo sapiens, 72 h, read-out: IC50 range against all OS cell lines
Procedure, shortened: as §1

SaOS-2 = assay: MTT cytotoxicity assay, SaOS-2 cells; type: cell-based, human; conditions: read-out: cytotoxic activity IC50
Procedure, shortened: as §1

U2OS = assay: MTT cytotoxicity assay, U2OS cells; type: cell-based, human; conditions: 72 h, read-out: cytotoxic activity IC50
Procedure, shortened: as §1

MNNG/HOS = assay: MTT cytotoxicity assay, MNNG/HOS cells; type: cell-based, human; conditions: 72 h, read-out: cytotoxic activity IC50
Procedure, shortened: as §1

human IMPDH2 = human IMPDH2 (Homo sapiens, UniProt P12268); assay: IMPDH2 inhibitory assay; type: biochemical
hFOB 1.19 = assay: MTT cell viability, normal osteoblast cells hFOB 1.19; type: cell-based, human; conditions: at the tested concentrations (0.1-100 μM), in words
Procedure, shortened: (§2)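 Normal human osteoblasts (hFOB 1.19, from ATCC) were exposed to test compound at 0.1, 1.0, 10.0 and 100.0 μM for 72 h. Viability was read by MTT: 0.5 mg/mL for 2 h at 37 °C, DMSO solubilisation, OD at 570 nm. Values are expressed relative to untreated control set at 100%, as mean ± SD (n = 3).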

[2] = as above; type: cell-based, human; conditions: human, hFOB 1.19 normal osteoblast cells
Procedure, shortened: as §2

human IMPDH1 = human IMPDH1 (Homo sapiens, UniProt P20839); assay: IMPDH1 inhibitory assay; type: biochemical
human IMPDH1, sequence (P20839 whole entry): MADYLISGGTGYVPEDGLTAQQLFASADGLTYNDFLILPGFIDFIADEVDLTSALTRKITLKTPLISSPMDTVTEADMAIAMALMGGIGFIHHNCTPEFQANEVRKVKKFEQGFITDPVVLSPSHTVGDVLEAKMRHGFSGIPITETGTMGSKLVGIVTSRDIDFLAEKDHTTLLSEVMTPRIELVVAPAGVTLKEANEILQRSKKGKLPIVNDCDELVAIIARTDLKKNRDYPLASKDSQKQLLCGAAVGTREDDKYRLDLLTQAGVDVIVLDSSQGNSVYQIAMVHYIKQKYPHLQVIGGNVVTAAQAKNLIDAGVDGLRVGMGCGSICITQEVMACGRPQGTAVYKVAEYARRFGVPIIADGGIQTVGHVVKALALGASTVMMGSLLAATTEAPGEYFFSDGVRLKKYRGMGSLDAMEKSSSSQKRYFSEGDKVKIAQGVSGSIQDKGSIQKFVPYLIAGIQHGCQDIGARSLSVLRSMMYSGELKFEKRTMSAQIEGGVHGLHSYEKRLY

Compound	IC50 (143B; Homo sapiens, 143B)	IC50 [1]	IC50 (SaOS-2; Homo sapiens, SAOS-2, 72 h)	IC50 (U2OS; Homo sapiens, U2OS)	IC50 (MNNG/HOS; Homo sapiens, HOS)	also measured
COc1c(C)c2c(c(O[Si](C)(C)C(C)(C)C)c1C/C=C(\C)CCC(=O)O[Si](C)(C)C(C)(C)C)C(=O)OC2 [Compound 2a, tert-Butyldimethylsilyl (E)-6-(4-((tert-Butyldimethylsilyl)oxy)-6-methoxy-7-methyl-3-oxo-1,3-dihydroisobenzofuran-5-yl)-4-methylhex-4-enoate]	4.12 ± 0.28 µM	1.36 to 5.43 µM	5.43 ± 2.87 µM	3.8 ± 0.88 µM	1.36 ± 0.76 µM	
COc1c(C)c2c(c(O[Si](c3ccccc3)(c3ccccc3)C(C)(C)C)c1C/C=C(\C)CCC(=O)O[Si](c1ccccc1)(c1ccccc1)C(C)(C)C)C(=O)OC2 [Compound 2b, tert-Butyldiphenylsilyl (E)-6-(4-((tert-Butyldiphenylsilyl)oxy)-6-methoxy-7-methyl-3-oxo-1,3-dihydroisobenzofuran-5-yl)-4-methylhex-4-enoate]	5.85 ± 0.54 µM	1.18 to 5.85 µM	5.8 ± 1.15 µM	2.52 ± 0.96 µM	1.18 ± 0.74 µM	
COc1c(C)c2c(c(O[Si](C(C)C)(C(C)C)C(C)C)c1C/C=C(\C)CCC(=O)O[Si](C(C)C)(C(C)C)C(C)C)C(=O)OC2 [Compound 2c, Triisopropylsilyl (E)-6-(6-Methoxy-7-methyl-3-oxo-4-((triisopropylsilyl)oxy)-1,3-dihydroisobenzofuran-5-yl)-4-methylhex-4-enoate]	63.1 ± 3.2 µM	6.82 to 63.9 µM	17.4 ± 9.03 µM	24.43 ± 0.04 µM	6.82 ± 3.51 µM	
COc1c(C)c2c(c(O)c1C/C=C(\C)CCC(=O)O[Si](c1ccccc1)(c1ccccc1)c1ccccc1)C(=O)OC2 [Compound 2d, Triphenylsilyl (E)-6-(4-Hydroxy-6-methoxy-7-methyl-3-oxo-1,3-dihydroisobenzofuran-5-yl)-4-methylhex-4-enoate]	1.65 ± 0.26 µM	0.64 to 2.27 µM	2.27 ± 0.68 µM	1.01 ± 0.4 µM	0.64 ± 0.15 µM	Ki (human IMPDH2): 1.8 µM; cytotoxicity to human normal osteoblast cells (hFOB 1.19) (hFOB 1.19): low cytotoxicity; viability at 72 h, 0.1 µM [2]: 93.9 ± 1.01%; viability at 72 h, 1 µM [2]: 92 ± 1.78%; viability at 72 h, 10 µM [2]: 84.5 ± 2.95%; viability at 72 h, 100 µM [2]: 73.3 ± 1.39%; Ki (human IMPDH1; read-out: Ki,app (apparent tight-binding inhibition constant), IMPDH1, IMP 100 μM, NAD+ 200 μM, NO = No inhibition observed): > 100 µM; fold more potent than carbon compound 2e ([1]; 143B and SaOS cell lines, versus 2e): 2 to 3 fold
COc1c(C)c2c(c(O)c1C/C=C(\C)CCC(=O)OC(c1ccccc1)(c1ccccc1)c1ccccc1)C(=O)OC2 [Compound 2e, Trityl (E)-6-(4-Hydroxy-6-methoxy-7-methyl-3-oxo-1,3-dihydroisobenzofuran-5-yl)-4-methylhex-4-enoate]	5.13 ± 1.1 µM	0.68 to 5.13 µM	4.83 ± 0.5 µM	0.98 ± 0.035 µM	0.68 ± 0.11 µM	
COc1c(C)c2c(c(O[Si](C)(C)C(C)(C)C)c1C/C=C(\C)CCC(=O)O)C(=O)OC2 [Compound 3a, (E)-6-(4-((tert-Butyldimethylsilyl)oxy)-6-methoxy-7-methyl-3-oxo-1,3-dihydroisobenzofuran-5-yl)-4-methylhex-4-enoic acid]	3.9 ± 0.76 µM		4.55 ± 2.6 µM	2.31 ± 1.26 µM	0.86 ± 0.2 µM	
COc1c(C)c2c(c(O[Si](C(C)C)(C(C)C)C(C)C)c1C/C=C(\C)CCC(=O)O)C(=O)OC2 [Compound 3c, (E)-6-(6-Methoxy-7-methyl-3-oxo-4-((triisopropylsilyl)oxy)-1,3-dihydroisobenzofuran-5-yl)-4-methylhex-4-enoic acid]	6.31 ± 0.4 µM		5.44 ± 0.82 µM	3.75 ± 1.06 µM	2.68 ± 1.02 µM	
COc1c(C)c2c(c(O)c1C/C=C(\C)CCC(=O)O[Si](c1ccccc1)(c1ccccc1)C(C)(C)C)C(=O)OC2 [Compound 4b, tert-Butyldiphenylsilyl (E)-6-(4-Hydroxy-6-methoxy-7-methyl-3-oxo-1,3-dihydroisobenzofuran-5-yl)-4-methylhex-4-enoate]	6.8 ± 1.41 µM		1.85 ± 0.35 µM	1.85 ± 0.07 µM	13 ± 4.24 µM	
COc1c(C)c2c(c(O)c1C/C=C(\C)CCC(=O)O[Si](C(C)C)(C(C)C)C(C)C)C(=O)OC2 [Compound 4c, Triisopropylsilyl (E)-6-(4-Hydroxy-6-methoxy-7-methyl-3-oxo-1,3-dihydroisobenzofuran-5-yl)-4-methylhex-4-enoate]	35 ± 9.9 µM		5.5 ± 1.51 µM	0.92 µM	5.7 ± 0.71 µM	
COc1c(C)c2c(c(O[Si](c3ccccc3)(c3ccccc3)C(C)(C)C)c1C/C=C(\C)CCC(=O)ON1C(=O)c3ccccc3C1=O)C(=O)OC2 [Compound 5a, 1,3-Dioxoisoindolin-2-yl (E)-6-(4-((tert-Butyldiphenylsilyl)oxy)-6-methoxy-7-methyl-3-oxo-1,3-dihydroisobenzofuran-5-yl)-4-methylhex-4-enoate]	31 ± 1.41 µM		12 µM	10.2 ± 3.89 µM	19.5 ± 3.54 µM	
COc1ccc(CCOC(=O)CC/C(C)=C/Cc2c(OC)c(C)c3c(c2O[Si](c2ccccc2)(c2ccccc2)C(C)(C)C)C(=O)OC3)cc1 [Compound 5c, 4-Methoxyphenethyl (E)-6-(4-((tert-Butyldiphenylsilyl)oxy)-6-methoxy-7-methyl-3-oxo-1,3-dihydroisobenzofuran-5-yl)-4-methylhex-4-enoate]	14.5 ± 4.95 µM		39.5 ± 0.71 µM	10.2 ± 1.06 µM	43.5 ± 2.12 µM	
COc1c(C)c2c(c(O)c1C/C=C(\C)CCC(=O)ON1C(=O)c3ccccc3C1=O)C(=O)OC2 [Compound 6a, 1,3-Dioxoisoindolin-2-yl (E)-6-(4-Hydroxy-6-methoxy-7-methyl-3-oxo-1,3-dihydroisobenzofuran-5-yl)-4-methylhex-4-enoate]	4.85 ± 1.48 µM		6.9 µM	1.38 ± 0.6 µM		
COc1c(C)c2c(c(O)c1C/C=C(\C)CCC(=O)OCCc1ccc(F)cc1)C(=O)OC2 [Compound 6b, 4-Fluorophenethyl (E)-6-(4-Hydroxy-6-methoxy-7-methyl-3-oxo-1,3-dihydroisobenzofuran-5-yl)-4-methylhex-4-enoate]	2 ± 0.14 µM		5.75 ± 1.06 µM	7 ± 2.12 µM		
COc1ccc(CCOC(=O)CC/C(C)=C/Cc2c(O)c3c(c(C)c2OC)COC3=O)cc1 [Compound 6c, 4-Methoxyphenethyl (E)-6-(4-Hydroxy-6-methoxy-7-methyl-3-oxo-1,3-dihydroisobenzofuran-5-yl)-4-methylhex-4-enoate]	2.6 ± 0.28 µM		9 ± 1.41 µM	7.35 ± 1.63 µM	38 ± 11.3 µM	
COc1c(C)c2c(c(O)c1C/C=C(\C)CCC(=O)O)C(=O)OC2 [MPA 1, Mycophenolic acid, reference compound]	1.55 ± 0.49 µM	0.64 to 4 µM	4 ± 0.28 µM	0.68 ± 0.04 µM	0.64 ± 0.08 µM	viability at 72 h, 0.1 µM [2]: 74.3 ± 4.24%; viability at 72 h, 1 µM [2]: 20.1 ± 1.41%; viability at 72 h, 10 µM [2]: 7.13 ± 0.67%; viability at 72 h, 100 µM [2]: 3.38 ± 3.4%; Ki (human IMPDH1): 0.136 µM
(E)-6-(4-((tert-Butyldimethylsilyl)oxy)-6-methoxy-7-methyl-3-oxo-1,3-dihydroisobenzofuran-5-yl)-4-methylhex-4-enoic acid [Compound 3b]						IC50 (143B; 143B cells, MTT): 4.74 ± 0.76 µM; IC50 (SaOS-2; SaOS cells, MTT, 72 h): 4.58 ± 1.05 µM; IC50 (U2OS; U2OS cells, MTT): 2.96 ± 2.32 µM; IC50 (MNNG/HOS; MNNG cells, MTT): 1.15 ± 0.35 µM
